Source: ChEMBL document CHEMBL1136729, “Synthesis of 3'- and 5'-nitrooxy pyrimidine nucleoside nitrate esters: "nitric oxide donor" agents for evaluation as anticancer and antiviral agents” (J Med Chem, 2003)
Values after ≈ are worked out from the molar mass of the structure shown.

Assays:
Human alphaherpesvirus 1 [1] = experiment: Inhibitory activity against HSV-1; type: functional, organism-based
Human alphaherpesvirus 2 [2] = experiment: Inhibitory activity against HSV-2; type: functional, organism-based
Vaccinia virus = experiment: Inhibitory activity against vaccinia virus; type: functional, organism-based; conditions: Orthopoxvirus vaccinia
143B [3] = experiment: In vitro cell cytotoxicity against 143-B cell lines (Human osteosarcoma cell line); type: functional
Outline: (§1)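 MTT assay. KBALB, KBALB-STK, 143B and 143B-LTK cells were grown in DMEM with 10% FBS; EMT-6 cells in Waymouth medium with 12.5% FBS. Cells were seeded at 8 × 10² per well and grown 24 h. Compound in DMEM was added for 3 days at 37 °C in 5% CO2, followed by MTT for 4 h, DMSO solubilisation and blank-corrected A540. CC50 is the concentration cutting A540 to 50% of control, mean of n = 6.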

[4] = Compound was tested for in vitro nitric oxide release in the presence of 18 mM L-cysteine at 16 h; type: functional
Outline: (§2)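 Compound (2 mM stock in 0.1 M phosphate buffer pH 7.4) was mixed 1:1 with freshly made 36 mM L-cysteine in the same buffer and incubated at 37 °C for 1 or 16 h without air. The mixture was exposed to air for 10 min, then Griess reagent was added. A540 was read after 10 min. Nitrite was calculated from a 0–60 μM sodium nitrite standard curve, n = 3.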

Coxsackievirus B4 = experiment: Antiviral activity against coxsackie B4 virus; type: functional, organism-based; conditions: Enterovirus B
Human respirovirus 3 = experiment: Antiviral activity against parainfluenza-3 virus; type: functional, organism-based
KBALB cell line = experiment: In vitro cell cytotoxicity against KBALB cell line (transformed fibroblast sarcoma cell line); type: functional; conditions: Mus musculus; outline: as §1
KBALB-STK = experiment: In vitro cell cytotoxicity against KBALB-STK cell lines expressed in HSV-1 TK; type: functional; conditions: Mus musculus; outline: as §1
Rattus norvegicus [5] = species on record: Rattus norvegicus; experiment: Compound was tested for in vitro nitric oxide release in the presence of rat serum at 16 h; type: functional
Outline: (§3)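 Compound (1 × 10⁻² M stock) was mixed 1:9 with filtered rat serum. It was incubated at 37 °C for 1 or 16 h with 0.2 U/mL Aspergillus nitrate reductase, 50 mM HEPES, 5 μM FAD and 0.1 mM NADPH. Leftover NADPH was removed with lactate dehydrogenase plus pyruvate over 10 min. Griess reagent was added and A540 read after 10 min at 25 °C. % NO release came from a nitrite standard curve, n = 3.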

Rattus norvegicus [6] = species on record: Rattus norvegicus; experiment: Compound was tested for in vitro nitric oxide release in the presence of rat serum at 1 h; type: functional; outline: as §3
[7] = Compound was tested for in vitro nitric oxide release in the presence of 18 mM L-cysteine at 1 h; type: functional; outline: as §2
[8] = (§4) In vitro cell cytotoxicity against EMT-6 cell lines; type: functional; conditions: Mus musculus, EMT6; outline: as §1
Punta Toro virus = experiment: (§5) Antiviral activity against Punta toro virus in vero cell cultures; type: functional, organism-based
[9] = system: Respiratory syncytial virus; experiment: Antiviral activity against respiratory syncytial virus in Hela cell cultures; type: functional, organism-based; conditions: human respiratory syncytial virus
Sindbis virus = experiment: Antiviral activity against sindbus virus; type: functional, organism-based
[10] = system: Mammalian orthoreovirus 1; experiment: Antiviral activity against reovirus-1; type: functional, organism-based
143B [11] = experiment: In vitro cell cytotoxicity against 143B-LTK cell lines expressed in HSV-1 TK; type: functional; conditions: Homo sapiens; outline: as §1
EMT6 = experiment: as §4; type: functional; conditions: Mus musculus; outline: as §1
[12] = Compound was tested for in vitro nitric oxide release in the presence of 18 mM L-cysteine at 16h; type: functional; outline: as §2
Monkey = experiment: as §5; type: functional, organism-based, Chlorocebus sabaeus; conditions: Cercopithecidae
Human alphaherpesvirus 2 [13] = experiment: (§6) Inhibitory activity against herpes simplex virus […]; type: functional, organism-based
Human alphaherpesvirus 1 [14] = experiment: as §6; type: functional, organism-based

Row | Structure (SMILES) | CC50 (143B [3]) | NO release [4] | CC50 (KBALB cell line) | CC50 (KBALB-STK) | NO release (Rattus norvegicus [5]) | NO release (Rattus norvegicus [6]) | NO release [7] | CC50 (143B [11]) | further results
1 | O=c1[nH]c(=O)n([C@H]2C[C@H](O)[C@@H](CO)O2)cc1/C=C/I | – | – | – | – | – | – | – | – | IC50 (Human alphaherpesvirus 1 [1]): 0.0051 µg/mL (≈ 0.0134 µM); IC50 (Human alphaherpesvirus 2 [2]): 80 µg/mL (≈ 210 µM); IC50 (Vaccinia virus): 2.3 µg/mL (≈ 6.05 µM)
2 | O=c1[nH]c(=O)n([C@H]2C[C@H](O[N+](=O)[O-])[C@@H](CO)O2)cc1F | 2.4 µM | 3.8% | 8 µM | 3.5 µM | 6.6% | 4% | 0% | 74 µM | IC50 (Coxsackievirus B4): > 80 µg/mL; IC50 (Human respirovirus 3): > 80 µg/mL; CC50 [8]: 6.2 µM; IC50 (Punta Toro virus): > 80 µg/mL; IC50 [9]: > 80 µg/mL; IC50 (Sindbis virus): > 80 µg/mL; IC50 [10]: > 80 µg/mL
3 | O=c1[nH]c(=O)n([C@H]2C[C@H](O)[C@@H](CO[N+](=O)[O-])O2)cc1I | 340 µM | 36.4% | 340 µM | 250 µM | 4.7% | 3.9% | 3.7% | 21 µM | –
4 | Cc1cn([C@H]2C[C@H](O[N+](=O)[O-])[C@@H](CO)O2)c(=O)nc1N | – | 50.3% | – | – | 59.5% | 47.1% | 3.8% | 1000 µM | –
5 | O=c1[nH]c(=O)n([C@H]2C[C@H](O)[C@@H](CO)O2)cc1I [IDOXURIDINE] | 7000 µM | – | 97 µM | 10 µM | – | – | – | 7400 µM | CC50 [8]: 380 µM
6 | Nc1nc(=O)n([C@H]2C[C@H](O[N+](=O)[O-])[C@@H](CO)O2)cc1I | 200 µM | 47.2% | 1000 µM | 250 µM | 17.6% | 12.5% | 4% | 200 µM | CC50 (EMT6): 340 µM
7 | Nc1ccn([C@H]2C[C@H](O[N+](=O)[O-])[C@@H](CO)O2)c(=O)n1 | – | 17.1% | – | – | 20.2% | 18.8% | 1.5% | 200 µM | –
8 | O=c1ccn([C@H]2C[C@H](O)[C@@H](CO[N+](=O)[O-])O2)c(=O)[nH]1 | – | 59.9% | 1000 µM | – | 4.4% | 2.9% | 5.4% | – | –
9 | O=[N+]([O-])O[C@H]1CO[C@H]2[C@@H]1OC[C@H]2O[N+](=O)[O-] [ISOSORBIDE DINITRATE] | 600 µM | 24% | 970 µM | 650 µM | 2.6% | 1.9% | 3.5% | 700 µM | –
10 | Cc1cn([C@H]2C[C@H](O)[C@@H](CO)O2)c(=O)[nH]c1=O [DOXRIBTIMINE] | – | – | 95 µM | 100 µM | – | – | – | – | CC50 [8]: 130 µM
11 | Cc1cn([C@H]2C[C@H](O)[C@@H](CO[N+](=O)[O-])O2)c(=O)[nH]c1=O | – | – | – | 300 µM | 4.8% | 3.6% | 5% | – | NO release [12]: 59.8%
12 | Cc1cn([C@H]2C[C@H](O[N+](=O)[O-])[C@@H](CO)O2)c(=O)[nH]c1=O | – | 53.6% | 1000 µM | 7000 µM | 7.4% | 7.4% | 4.9% | – | IC50 (Coxsackievirus B4): > 80 µg/mL; IC50 (Human respirovirus 3): > 80 µg/mL; IC50 (Punta Toro virus): > 80 µg/mL; IC50 [9]: > 80 µg/mL; IC50 (Sindbis virus): > 80 µg/mL; IC50 [10]: > 80 µg/mL
13 | O=c1ccn([C@H]2C[C@H](O[N+](=O)[O-])[C@@H](CO)O2)c(=O)[nH]1 | – | – | – | – | 9% | 7.7% | 4.9% | 850 µM | IC50 (Coxsackievirus B4): > 80 µg/mL; IC50 (Human respirovirus 3): > 80 µg/mL; IC50 (Monkey): > 80 µg/mL; IC50 [9]: > 80 µg/mL; IC50 (Sindbis virus): > 80 µg/mL; IC50 [10]: > 80 µg/mL
14 | O=c1[nH]c(=O)n([C@H]2C[C@H](O[N+](=O)[O-])[C@@H](CO)O2)cc1I | 580 µM | 37.6% | 240 µM | 260 µM | 13.2% | 12.3% | 3.9% | 410 µM | IC50 (Human alphaherpesvirus 2 [13]): 48 µg/mL (≈ 120 µM); IC50 (Human alphaherpesvirus 1 [14]): 48 µg/mL (≈ 120 µM); IC50 (Vaccinia virus): 48 µg/mL (≈ 120 µM); IC50 (Coxsackievirus B4): > 80 µg/mL; IC50 (Human respirovirus 3): > 80 µg/mL; IC50 (Monkey): > 80 µg/mL; CC50 (EMT6): 23 µM; IC50 [9]: > 80 µg/mL; IC50 (Sindbis virus): > 80 µg/mL; IC50 [10]: > 80 µg/mL
15 | O=c1[nH]c(=O)n([C@H]2C[C@H](O)[C@@H](CO)O2)cc1F [FLOXURIDINE] | 90 µM | – | – | – | – | – | – | 100 µM | –
